According to ChEMBL document CHEMBL1126914 (J Med Chem, 1993):
Square brackets hold non-standard residues; d marks the D form. Peptide text beside a SMILES is read from it. Tic = O=C(O)[C@@H]1Cc2ccccc2CN1; Aic = NC1(C(=O)O)Cc2ccccc2C1

Columns and labels:
[1] = biological target: Delta-type opioid receptor (Rattus norvegicus, UniProt P33533); assay: Binding affinity was determined on delta [3H]DPDPE site in rat brain synaptosomes by radioreceptor assay; assay type: subcellular
How it was run: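 δ sites labelled with 0.62 nM [3H]DPDPE; rat brain (minus cerebella) P2 synaptosomes, preincubated to remove endogenous opioids, 1.6 mg protein; 2 h at 22 °C in duplicate. Nonspecific defined with 1 μM DPDPE. Rapid filtration on GF/C filters with ice-cold buffered BSA washes; liquid scintillation counting; Ki from IC50 by Cheng–Prusoff.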

Mu-type opioid receptor = Mu-type opioid receptor (Rattus norvegicus, UniProt P33535); assay: Binding affinity was determined on mu [3H]DAGO site in rat brain synaptosomes by radioreceptor assay; assay type: subcellular
Mu-type opioid receptor, sequence (P33535 whole entry): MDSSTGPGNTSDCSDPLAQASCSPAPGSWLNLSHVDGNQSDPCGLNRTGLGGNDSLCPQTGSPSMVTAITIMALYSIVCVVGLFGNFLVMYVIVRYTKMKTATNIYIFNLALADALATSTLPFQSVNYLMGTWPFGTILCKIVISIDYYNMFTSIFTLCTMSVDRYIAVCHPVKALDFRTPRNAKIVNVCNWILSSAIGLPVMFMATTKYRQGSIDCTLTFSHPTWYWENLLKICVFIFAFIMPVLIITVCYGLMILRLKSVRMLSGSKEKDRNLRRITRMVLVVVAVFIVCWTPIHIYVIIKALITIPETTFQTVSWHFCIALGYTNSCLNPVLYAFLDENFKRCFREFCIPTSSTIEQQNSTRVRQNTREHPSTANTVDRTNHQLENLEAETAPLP
How it was run: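 μ sites labelled with 0.68 nM [3H]DAGO; rat brain (minus cerebella) P2 synaptosomes, preincubated to remove endogenous opioids, 1.6 mg protein; 2 h at 22 °C in duplicate. Nonspecific defined with 1 μM DAGO. Rapid filtration on GF/C filters, washes with ice-cold buffered BSA; scintillation counting; Ki via Cheng–Prusoff from IC50.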

[2] = Bioselectivity ratio of compound as guinea pig ileum to mouse vas deferens was determined; assay type: functional
How it was run: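 GPI/MVD ratio of IC50s. GPI: 2–3 cm segments in Krebs with 70 μM hexamethonium and 0.125 μM mepyramine, 36 °C, 95% O2/5% CO2; transmural 0.5 ms, 0.1 Hz pulses at 1.5× maximal (~30 V); isotonic recording. MVD: 33 °C, field stimulation 0.1 Hz, 1 ms, 40 V; isometric recording. IC50 is 50% twitch inhibition, from four experiments.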

Delta-type opioid receptor, sequence (P33533 whole entry): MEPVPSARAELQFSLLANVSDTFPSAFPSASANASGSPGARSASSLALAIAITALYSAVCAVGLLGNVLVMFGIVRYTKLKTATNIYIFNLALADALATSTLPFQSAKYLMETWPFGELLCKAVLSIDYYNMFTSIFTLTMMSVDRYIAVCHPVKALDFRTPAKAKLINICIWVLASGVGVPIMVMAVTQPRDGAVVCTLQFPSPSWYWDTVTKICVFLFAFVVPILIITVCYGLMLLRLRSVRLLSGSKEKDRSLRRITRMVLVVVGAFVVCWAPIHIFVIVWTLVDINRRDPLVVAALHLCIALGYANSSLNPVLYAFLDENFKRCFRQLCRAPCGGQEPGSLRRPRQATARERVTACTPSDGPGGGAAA

| SMILES | Ki [1] | Ki (Mu-type opioid receptor) | Ratio [2] |
| --- | --- | --- | --- |
| CC(C)[C@H](NC(=O)[C@H](CC(=O)O)NC(=O)[C@H](Cc1ccccc1)N(C)C(=O)[C@@H](C)NC(=O)[C@@H](N)Cc1ccc(O)cc1)C(=O)N[C@H](C(=O)NCC(N)=O)C(C)C | 284 nM | 19000 nM |  |
| CC(C)[C@H](NC(=O)[C@H](CC(=O)O)NC(=O)[C@H](Cc1ccc2ccccc2c1)NC(=O)[C@@H](C)NC(=O)[C@@H](N)Cc1ccc(O)cc1)C(=O)N[C@H](C(=O)NCC(N)=O)C(C)C | 10.7 nM | 770 nM |  |
| CC(C)[C@H](NC(=O)[C@H](CC(=O)O)NC(=O)[C@H](Cc1cnc[nH]1)NC(=O)[C@@H](C)NC(=O)[C@@H](N)Cc1ccc(O)cc1)C(=O)N[C@H](C(=O)NCC(N)=O)C(C)C | 45.5 nM | 3720 nM |  |
| CC(C)[C@H](NC(=O)[C@H](CC(=O)O)NC(=O)[C@H](Cc1c[nH]c2ccccc12)NC(=O)[C@@H](C)NC(=O)[C@@H](N)Cc1ccc(O)cc1)C(=O)N[C@H](C(=O)NCC(N)=O)C(C)C | 2.34 nM | 323 nM |  |
| CC(C)[C@H](NC(=O)[C@H](CC(=O)O)NC(=O)/C(=C\c1ccccc1)NC(=O)[C@@H](C)NC(=O)[C@@H](N)Cc1ccc(O)cc1)C(=O)N[C@H](C(=O)NCC(N)=O)C(C)C | 4.23 nM | 114 nM |  |
| CC(C)[C@H](NC(=O)[C@H](CC(=O)O)NC(=O)[C@H](CCc1ccccc1)NC(=O)[C@@H](C)NC(=O)[C@@H](N)Cc1ccc(O)cc1)C(=O)N[C@H](C(=O)NCC(N)=O)C(C)C | 4.84 nM | 326 nM |  |
| CC(C)[C@H](NC(=O)[C@H](CC(=O)O)NC(=O)[C@H](Cc1ccc(O)cc1)NC(=O)[C@@H](C)NC(=O)[C@@H](N)Cc1ccc(O)cc1)C(=O)N[C@H](C(=O)NCC(N)=O)C(C)C | 34 nM | 1180 nM |  |
| CC(C)[C@H](NC(=O)[C@H](CC(=O)O)NC(=O)[C@H](Cc1cccc2ccccc12)NC(=O)[C@@H](C)NC(=O)[C@@H](N)Cc1ccc(O)cc1)C(=O)N[C@H](C(=O)NCC(N)=O)C(C)C | 0.61 nM | 279 nM |  |
| COc1ccc(C[C@H](NC(=O)[C@@H](C)NC(=O)[C@@H](N)Cc2ccc(O)cc2)C(=O)N[C@@H](CC(=O)O)C(=O)N[C@H](C(=O)N[C@H](C(=O)NCC(N)=O)C(C)C)C(C)C)cc1 | 45.4 nM | 526 nM |  |
| CC(C)[C@H](NC(=O)[C@H](CC(=O)O)NC(=O)[C@@H](NC(=O)[C@@H](C)NC(=O)[C@@H](N)Cc1ccc(O)cc1)c1ccccc1)C(=O)N[C@H](C(=O)NCC(N)=O)C(C)C | 2.85 nM | 3750 nM |  |
| CC(C)[C@H](NC(=O)[C@H](CC(=O)O)NC(=O)C1(NC(=O)[C@@H](C)NC(=O)[C@@H](N)Cc2ccc(O)cc2)Cc2ccccc2C1)C(=O)N[C@H](C(=O)NCC(N)=O)C(C)C (H-Y[dA][Aic]DVVG-NH2) | 0.2 nM | 56.2 nM | 900 |
| CC(C)[C@H](NC(=O)[C@H](CC(=O)O)NC(=O)[C@@H]1Cc2ccccc2CN1C(=O)[C@@H](C)NC(=O)[C@@H](N)Cc1ccc(O)cc1)C(=O)N[C@H](C(=O)NCC(N)=O)C(C)C (H-Y[dA][Tic]DVVG-NH2) | 90.2 nM | 7810 nM | >65 |
| CC(C)[C@H](NC(=O)[C@H](CC(=O)O)NC(=O)[C@](C)(Cc1ccccc1)NC(=O)[C@@H](C)NC(=O)[C@@H](N)Cc1ccc(O)cc1)C(=O)N[C@H](C(=O)NCC(N)=O)C(C)C (single isomer, unassigned; 6) | 69.1 nM | 1360 nM | >18 |
| CC(C)[C@H](NC(=O)[C@H](CC(=O)O)NC(=O)[C@](C)(Cc1ccccc1)NC(=O)[C@@H](C)NC(=O)[C@@H](N)Cc1ccc(O)cc1)C(=O)N[C@H](C(=O)NCC(N)=O)C(C)C (single isomer, unassigned; 6a) | 48.6 nM | 3400 nM | >20 |
| CC(C)[C@H](NC(=O)[C@H](CC(=O)O)NC(=O)C1(NC(=O)[C@@H](C)NC(=O)[C@@H](N)Cc2ccc(O)cc2)CCc2ccccc2C1)C(=O)N[C@H](C(=O)NCC(N)=O)C(C)C (single isomer, unassigned; 15) | 0.07 nM | 178 nM | 3522 |
| CC(C)[C@H](NC(=O)[C@H](CC(=O)O)NC(=O)C1(NC(=O)[C@@H](C)NC(=O)[C@@H](N)Cc2ccc(O)cc2)CCc2ccccc2C1)C(=O)N[C@H](C(=O)NCC(N)=O)C(C)C (single isomer, unassigned; 15a) | 0.12 nM | 82.3 nM | 606 |
| CC(C)[C@H](NC(=O)[C@H](CC(=O)O)NC(=O)[C@H](Cc1ccccc1)NC(=O)[C@@H](C)NC(=O)[C@@H](N)Cc1ccc(O)cc1)C(=O)N[C@H](C(=O)NCC(N)=O)C(C)C [DELTORPHIN C] | 0.31 nM | 205 nM |  |
